# Laboratory results published in ChEMBL document CHEMBL4257459, “Synergistic antifungal effect of cyclized chalcone derivatives and fluconazole against Candida albicans” (2017).
# Experiments:
# [1] = test system: Candida albicans; assay: Inhibition of ABC efflux pumps in fluconazole resistant Candida albicans 167-1 assessed as reduction in energy-dependent rhodamine 6G efflux in presence of 0.1 M glucose after 25 mins […] relative to control
# [2] = test system: Candida albicans; assay: Inhibition of ABC efflux pumps in fluconazole susceptible Candida albicans 004B1 assessed as reduction in energy-dependent rhodamine 6G efflux in presence of 0.1 M glucose after 25 mins by fluorescence assay relative to control
# Summary of the method: (§1)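 Cells grown in TSB at 37 °C for 8 h, washed, resuspended in glucose-free PBS at 1 × 10^8 cells. De-energized 45 min with 5 mM deoxyglucose plus 5 mM dinitrophenol. […] Washed, sampled 5–25 min, then 0.1 M glucose added. Absorbance 527 nm, R6G from standard curve.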
# [3] = test system: Candida albicans; assay: Inhibition of ABC efflux pumps in fluconazole susceptible Candida albicans 002B1 assessed as reduction in energy-dependent rhodamine 6G efflux in presence of 0.1 M glucose after 25 mins […] relative to control
# [4] = test system: Candida albicans; assay: Antifungal activity against fluconazole resistant Candida albicans 167-2 in presence of fluconazole by CLSI protocol based broth microdilution method; type: functional
# Summary of the method: (§2)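 Checkerboard-style combination with fluconazole at a 1 : 1 ratio, over concentrations 2–4 fold below each agent's MIC alone, by CLSI broth microdilution. Fractional inhibitory concentration index calculated and interpreted as synergy (<0.5), additive (0.5–1), indifferent or antagonistic.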
# [5] = test system: Candida albicans; assay: Antifungal activity against Candida albicans ATCC 90028 by CLSI protocol based broth microdilution method; type: functional
# Summary of the method: (§3)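 Clinical isolates and control strain subcultured at least twice on TSA, 37 °C, 48 h. MICs by CLSI M27-A3 broth microdilution; compounds dissolved in DMSO to 2000 μg mL–1 stock. Fluconazole positive control, culture, media and DMSO vehicle controls in each run. Duplicate experiments; MIC in μg mL–1.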
# [6] = test system: Candida albicans; assay: Inhibition of ABC efflux pumps in fluconazole resistant Candida albicans A171 assessed as reduction in energy-dependent rhodamine 6G efflux in presence of 0.1 M glucose after 25 mins by fluorescence assay relative to control; summary of the method: as §1
# [7] = test system: Candida albicans; assay: Antifungal activity against fluconazole susceptible Candida albicans 004B1 by CLSI protocol based broth microdilution method; type: functional; summary of the method: as §3
# [8] = test system: Candida albicans; assay: Antifungal activity against fluconazole susceptible Candida albicans 0072gr in presence of fluconazole by CLSI protocol based broth microdilution method; type: functional
# [9] = test system: Candida albicans; assay: Down regulation of ERG11 gene expression in fluconazole susceptible Candida albicans ATCC 90028 at MIC after 2 hrs by qRT PCR analysis relative to control; type: functional
# Summary of the method: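 Cells exposed to compound at MIC for 2 h; total RNA isolated, cDNA synthesised, ERG11 measured by real-time qPCR with ACT1 as endogenous control. Triplicate independent experiments; mean ± standard deviation.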
# [10] = test system: Candida albicans; assay: Inhibition of ABC efflux pumps in fluconazole susceptible Candida albicans 004gr assessed as reduction in energy-dependent rhodamine 6G efflux in presence of 0.1 M glucose after 25 mins by fluorescence assay relative to control; summary of the method: as §1
# [11] = test system: Candida albicans; assay: Inhibition of ergosterol biosynthesis in fluconazole susceptible Candida albicans ATCC 90028 at 0.5 to 1 times MIC relative to control; type: functional
# Summary of the method: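 ATCC90028 grown in 50 ml TSB with MIC and ½ MIC of compound; untreated and 8 μg mL–1 fluconazole controls. Sterols extracted by alcoholic KOH method and spectrophotometrically scanned; ergosterol % calculated from A281.5 and A230 (E values 290 and 518) with dilution factor, per pellet weight.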
# [12] = test system: Candida albicans; assay: Antifungal activity against fluconazole susceptible Candida albicans 0072gr by CLSI protocol based broth microdilution method; type: functional; summary of the method: as §3
# [13] = test system: Candida albicans; assay: Inhibition of ABC efflux pumps in fluconazole resistant Candida albicans 167-2 assessed as reduction in energy-dependent rhodamine 6G efflux in presence of 0.1 M glucose after 25 mins […] relative to control
# [14] = test system: Candida albicans; assay: Antifungal activity against fluconazole susceptible Candida albicans 004gr in presence of fluconazole by CLSI protocol based broth microdilution method; type: functional
# [15] = test system: Candida albicans; assay: Inhibition of ABC efflux pumps in fluconazole susceptible Candida albicans 003gr assessed as reduction in energy-dependent rhodamine 6G efflux in presence of 0.1 M glucose after 25 mins […] relative to control
# [16] = test system: Candida albicans; assay: Inhibition of ergosterol biosynthesis in fluconazole resistant Candida albicans A171 at 0.5 to 1 times MIC relative to control; type: functional
# Summary of the method: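 Total sterols quantified by alcoholic KOH extraction in cells grown in 50 ml TSB with compounds at MIC and ½ MIC; untreated and 8 μg mL–1 fluconazole controls. Spectral scan; ergosterol content from A281.5 and A230 absorbances, dilution factor and pellet weight, correcting for 24(28) DHE.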
# [17] = test system: Candida albicans; assay: Antifungal activity against fluconazole susceptible Candida albicans 0079gr by CLSI protocol based broth microdilution method; type: functional; summary of the method: as §3
# [18] = test system: Candida albicans; assay: Antifungal activity against fluconazole susceptible Candida albicans 004gr by CLSI protocol based broth microdilution method; type: functional; summary of the method: as §3
# [19] = test system: Candida albicans; assay: Antifungal activity against fluconazole susceptible Candida albicans 002B1 by CLSI protocol based broth microdilution method; type: functional; summary of the method: as §3
# [20] = test system: Candida albicans; assay: Down regulation of ERG11 gene expression in fluconazole resistant Candida albicans A171 at MIC after 2 hrs by qRT PCR analysis relative to control; type: functional
# Summary of the method: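 Cells exposed 2 h to test agents at MIC. Total RNA isolated, cDNA synthesized, qPCR for ERG11 with ACT1 as endogenous control. Triplicate independent experiments, reported as mean ± standard deviation.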
# [21] = test system: Candida albicans; assay: Antifungal activity against fluconazole susceptible Candida albicans 0079gr in presence of fluconazole by CLSI protocol based broth microdilution method; type: functional
# [22] = test system: Candida albicans; assay: Inhibition of ABC efflux pumps in fluconazole susceptible Candida albicans 0072gr assessed as reduction in energy-dependent rhodamine 6G efflux in presence of 0.1 M glucose after 25 mins […] relative to control
# [23] = test system: Candida albicans; assay: Antifungal activity against fluconazole susceptible Candida albicans 002B1 in presence of fluconazole by CLSI protocol based broth microdilution method; type: functional
# [24] = test system: Candida albicans; assay: Antifungal activity against Candida albicans ATCC 90028 in presence of fluconazole by CLSI protocol based broth microdilution method; type: functional
# [25] = test system: Candida albicans; assay: Antifungal activity against fluconazole resistant Candida albicans 167-2 by CLSI protocol based broth microdilution method; type: functional
# Summary of the method: (§4)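 Broth microdilution per CLSI M27-A3 against clinical C. albicans isolates. Strains sub-cultured at least twice on Tryptone Soya Agar, 37 °C, 48 h. Compounds dissolved in DMSO at 2000 μg mL–1 stock. Fluconazole positive control, plus culture, media and vehicle controls. Run in duplicate; MIC in μg mL–1.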
# [26] = test system: Candida albicans; assay: Antifungal activity against fluconazole resistant Candida albicans A171 by CLSI protocol based broth microdilution method; type: functional; summary of the method: as §4
# [27] = test system: Candida albicans; assay: Inhibition of ABC efflux pumps in fluconazole susceptible Candida albicans 0079gr assessed as reduction in energy-dependent rhodamine 6G efflux in presence of 0.1 M glucose after 25 mins by fluorescence assay relative to control; summary of the method: as §1
# [28] = test system: Candida albicans; assay: Antifungal activity against fluconazole resistant Candida albicans A171 in presence of fluconazole by CLSI protocol based broth microdilution method; type: functional; summary of the method: as §2
# [29] = test system: Candida albicans; assay: Antifungal activity against fluconazole resistant Candida albicans 167-1 in presence of fluconazole by CLSI protocol based broth microdilution method; type: functional; summary of the method: as §2
# [30] = test system: Candida albicans; assay: Antifungal activity against fluconazole susceptible Candida albicans 003gr in presence of fluconazole by CLSI protocol based broth microdilution method; type: functional
# [31] = test system: Candida albicans; assay: Antifungal activity against fluconazole susceptible Candida albicans 004B1 in presence of fluconazole by CLSI protocol based broth microdilution method; type: functional
# [32] = test system: Candida albicans; assay: Antifungal activity against fluconazole susceptible Candida albicans 003gr by CLSI protocol based broth microdilution method; type: functional; summary of the method: as §3
# [33] = test system: Candida albicans; assay: Antifungal activity against fluconazole resistant Candida albicans 167-1 by CLSI protocol based broth microdilution method; type: functional; summary of the method: as §4
SMILES,inhibition [1] [%],inhibition [2] [%],inhibition [3] [%],fractional inhibitory concentration index (FICI) [4],MIC [5] [µg/mL],inhibition [6] [%],MIC [7] [µg/mL],fractional inhibitory concentration index (FICI) [8],fold change (FC) [9],inhibition [10] [%],inhibition (INH) [11],MIC [12] [µg/mL],inhibition [13] [%],fractional inhibitory concentration index (FICI) [14],inhibition [15] [%],inhibition (INH) [16],MIC [17] [µg/mL],MIC [18] [µg/mL],MIC [19] [µg/mL],fold change (FC) [20],further results
c1ccc(-c2cc(-c3ccc(-c4cc(-c5ccccc5)n[nH]4)cc3)[nH]n2)cc1,< 20,< 20,< 20,0.531 - 2.27,2 to 16,< 20,2 to 16,0.63 - 1.5,1.5 - 13,< 20,66 - 99%,2 to 16,< 20,0.63 - 1.5,< 20,49 - 94%,2 to 16,2 to 16,2 to 16,1.25 - 10,fractional inhibitory concentration index (FICI) [21]: 0.63 - 1.5; inhibition [22]: < 20%; fractional inhibitory concentration index (FICI) [23]: 0.63 - 1.5; fractional inhibitory concentration index (FICI) [24]: 0.63 - 1.5; MIC [25]: 31 to 125 µg/mL; MIC [26]: 31 to 125 µg/mL; inhibition [27]: < 20%; fractional inhibitory concentration index (FICI) [28]: 0.531 - 2.27; fractional inhibitory concentration index (FICI) [29]: 0.531 - 2.27; fractional inhibitory concentration index (FICI) [30]: 0.63 - 1.5; fractional inhibitory concentration index (FICI) [31]: 0.63 - 1.5; MIC [32]: 2 to 16 µg/mL; MIC [33]: 31 to 125 µg/mL
O=C1NC(c2ccccc2)=CC(c2ccc(C3C=C(c4ccccc4)NC(=O)N3)cc2)N1 (stereo unspecified),< 20,< 20,< 20,0.031,0.25 to 2,< 20,0.25 to 2,0.13 - 0.38,1.5 - 13,< 20,66 - 99%,0.25 to 2,< 20,0.13 - 0.38,< 20,49 - 94%,0.25 to 2,0.25 to 2,0.25 to 2,1.25 - 10,fractional inhibitory concentration index (FICI) [21]: 0.13 - 0.38; inhibition [22]: < 20%; fractional inhibitory concentration index (FICI) [23]: 0.13 - 0.38; fractional inhibitory concentration index (FICI) [24]: 0.13 - 0.38; MIC [25]: 4 to 8 µg/mL; MIC [26]: 4 to 8 µg/mL; inhibition [27]: < 20%; fractional inhibitory concentration index (FICI) [28]: 0.031 - 0.25; fractional inhibitory concentration index (FICI) [29]: 0.031 - 0.25; fractional inhibitory concentration index (FICI) [30]: 0.13 - 0.38; fractional inhibitory concentration index (FICI) [31]: 0.13 - 0.38; MIC [32]: 0.25 to 2 µg/mL; MIC [33]: 4 to 8 µg/mL
